Laboratory results published in ChEMBL document CHEMBL4196195, “( R)- N-(1-Methyl-2-hydroxyethyl)-13-( S)-methyl-arachidonamide (AMG315): A Novel Chiral Potent Endocannabinoid Ligand with Stability to Metabolizing Enzymes” (J Med Chem, 2018).
Active and inactive are the calls of the source.

Experiments:
Cannabinoid receptor 2 = Cannabinoid receptor 2 (Mus musculus, UniProt P47936); assay: Displacement of [3H]CP-55,940 from mouse CB2 receptor expressed in HEK293 cell membranes in absence of FAAH inhibitor PMSF by radioligand binding assay
Cannabinoid receptor 2, sequence (P47936 whole entry): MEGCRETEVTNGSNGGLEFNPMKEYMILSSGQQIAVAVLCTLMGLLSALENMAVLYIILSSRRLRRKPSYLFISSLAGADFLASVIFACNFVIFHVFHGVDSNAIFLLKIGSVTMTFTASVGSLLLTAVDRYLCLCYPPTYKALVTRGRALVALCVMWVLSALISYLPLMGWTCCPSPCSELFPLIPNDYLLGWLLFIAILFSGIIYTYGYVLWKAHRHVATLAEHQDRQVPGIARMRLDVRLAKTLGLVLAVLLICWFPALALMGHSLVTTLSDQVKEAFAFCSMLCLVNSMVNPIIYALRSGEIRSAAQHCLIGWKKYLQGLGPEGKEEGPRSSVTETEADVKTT
Method in brief: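 Membranes from HEK293 cells expressing human or mouse CB2 (preparations lacking FAAH activity), competing against [3H]CP-55,940. IC50 by nonlinear regression, converted to Ki. Three independent experiments run in triplicate; Ki is the mean of the three.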

Mus musculus [1] = assay: Antiallodynic activity in CD1 mouse model of CFA-induced inflammatory pain assessed as increase in CFA-reduced mechanical paw withdrawal threshold at 5 mg/kg, ip measured at 60 mins post injection; type: functional, organism-based
Method in brief: (§1)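 Adult male mice (39 ± 10 g), wild-type CD1 or CB1 KO on CD1 background, single housed. CFA:saline 1:1 (20 μL) injected intraplantar into right hind paw; 48 h allowed before dosing. Drug given ip in 5 mL/kg, vehicle group included. Electronic von Frey (90 g probe) after ≥30 min habituation, read in duplicate per paw, at baseline, 48 h post-CFA and 10, 30, 60, 120 min post-dose. Two-way mixed ANOVA with Bonferroni post hoc tests.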

[2] = target: T1, FAAH (fatty-acid amide hydrolase 1) (Homo sapiens, UniProt O00519); assay: Stability assessed as human FAAH-mediated compound hydrolysis by LC-MS/MS analysis; type: ADME; conditions: human FAAH (fatty-acid amide hydrolase 1), read-out: Stability
T1 sequence (O00519 whole entry): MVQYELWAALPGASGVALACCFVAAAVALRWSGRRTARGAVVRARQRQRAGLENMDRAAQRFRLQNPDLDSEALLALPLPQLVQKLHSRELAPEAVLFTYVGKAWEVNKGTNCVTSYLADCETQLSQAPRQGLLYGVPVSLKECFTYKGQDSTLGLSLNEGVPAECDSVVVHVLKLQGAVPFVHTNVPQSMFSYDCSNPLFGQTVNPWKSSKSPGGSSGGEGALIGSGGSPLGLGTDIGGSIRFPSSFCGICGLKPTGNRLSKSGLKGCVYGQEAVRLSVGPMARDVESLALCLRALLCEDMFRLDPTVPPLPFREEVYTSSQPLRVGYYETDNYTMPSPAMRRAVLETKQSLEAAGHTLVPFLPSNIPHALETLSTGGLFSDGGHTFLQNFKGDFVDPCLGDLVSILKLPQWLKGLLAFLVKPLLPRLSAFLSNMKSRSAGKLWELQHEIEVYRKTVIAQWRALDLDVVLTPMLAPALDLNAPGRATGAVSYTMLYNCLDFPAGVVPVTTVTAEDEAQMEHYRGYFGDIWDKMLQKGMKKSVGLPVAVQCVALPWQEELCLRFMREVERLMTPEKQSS
Method in brief: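 Expressed, partially purified rat or human FAAH incubated with compound, or AEA as reference substrate, for 30 min. Aliquots at time points quenched in acetonitrile to precipitate protein. Remaining compound measured by LC-MS/MS on a cyano column with 10 mM ammonium acetate pH 7.3/methanol at 0.5 mL/min.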

Cannabinoid receptor 1 [3] = target: T2, Cannabinoid receptor 1 (Rattus norvegicus, UniProt P20272); assay: Agonist activity at rat CB1 receptor expressed in HEK293 cells assessed as inhibition of forskolin-induced cAMP accumulation incubated for 30 mins; type: functional, cell-based; conditions: read-out: EC50
T2 sequence (P20272 whole entry): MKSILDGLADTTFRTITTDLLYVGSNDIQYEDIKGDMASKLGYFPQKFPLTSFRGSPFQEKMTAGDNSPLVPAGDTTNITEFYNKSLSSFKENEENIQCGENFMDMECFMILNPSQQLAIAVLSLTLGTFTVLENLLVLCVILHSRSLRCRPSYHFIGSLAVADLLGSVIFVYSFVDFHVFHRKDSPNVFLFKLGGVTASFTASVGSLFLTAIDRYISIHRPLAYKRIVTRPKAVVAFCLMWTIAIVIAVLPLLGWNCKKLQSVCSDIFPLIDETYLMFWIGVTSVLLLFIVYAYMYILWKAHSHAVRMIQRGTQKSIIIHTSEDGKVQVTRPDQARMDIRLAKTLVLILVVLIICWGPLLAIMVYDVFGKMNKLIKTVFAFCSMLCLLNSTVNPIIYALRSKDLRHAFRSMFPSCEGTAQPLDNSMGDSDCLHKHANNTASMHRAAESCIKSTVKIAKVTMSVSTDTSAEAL
Method in brief: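 HEK293 cells stably expressing rCB1, harvested with nonenzymatic dissociation reagent, washed in HBSS, 1000–1500 cells/well. Test compound at various concentrations with forskolin (2 μM final) in stimulation buffer, 30 min at room temperature. cAMP read by TR-FRET (Eu-cAMP tracer plus ULight anti-cAMP, 60 min room temperature). Forskolin-stimulated cAMP set to 100%. EC50 from nonlinear regression; two independent experiments in triplicate.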

[4] = target: Cannabinoid receptor 1 (Rattus norvegicus) (UniProt P20272); assay: Agonist activity at rat CB1 receptor expressed in HEK293 cells assessed as inhibition of forskolin-induced cAMP accumulation incubated for 30 mins relative to 500 nM CP-55,940; type: functional, cell-based
Cannabinoid receptor 1 (Rattus norvegicus), sequence (P20272 whole entry): as above

Mus musculus [5] = assay: Antiallodynic activity in CD1 mouse model of CFA-induced inflammatory pain assessed as increase in CFA-reduced mechanical paw withdrawal threshold at 5 mg/kg, ip measured at 120 mins post injection; type: functional, organism-based; method in brief: as §1
Cannabinoid receptor 1 [6] = target: T2, Cannabinoid receptor 1; assay: Displacement of [3H]CP-55,940 from CB1 receptor in rat brain membranes in presence of FAAH inhibitor PMSF by radioligand binding assay; type: cell membranes, Membrane
Mus musculus [7] = assay: Antiallodynic activity in CD1 mouse model of CFA-induced inflammatory pain assessed as increase in CFA-reduced mechanical paw withdrawal threshold at 5 mg/kg, ip measured up to 30 mins post injection; type: functional, organism-based; method in brief: as §1
Mus musculus [8] = assay: Effect on mechanical paw withdrawal threshold of contralateral paw in CB1 receptor knockout CD1 mouse model of CFA-induced inflammatory pain at 5 mg/kg, ip measured at 10 to 120 mins post injection; type: ADME, organism-based; conditions: in vivo
Method in brief: (§2)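 Wild-type CD1 or CB1 KO (CD1 background) adult male mice. Unilateral intraplantar CFA:saline 1:1 (20 μL) into right hind paw, 48 h before ip dosing (5 mL/kg); vehicle controls. Threshold of the uninjected contralateral paw measured by electronic von Frey (90 g probe), duplicate readings averaged, at 10, 30, 60, 120 min post-dose. Two-way mixed ANOVA.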

Mus musculus [9] = assay: Antiallodynic activity in CD1 mouse model of CFA-induced inflammatory pain assessed as increase in CFA-reduced mechanical paw withdrawal threshold at 5 mg/kg, ip measured at 10 mins post injection; type: functional, organism-based; method in brief: as §1
Mus musculus [10] = assay: Effect on mechanical paw withdrawal threshold of contralateral paw in CD1 mouse model of CFA-induced inflammatory pain at 5 mg/kg, ip measured at 10 to 120 mins post injection; type: ADME, organism-based; conditions: in vivo; method in brief: as §2
Mus musculus [11] = assay: Antiallodynic activity in CB1 receptor knockout CD1 mouse model of CFA-induced inflammatory pain assessed as increase in CFA-reduced mechanical paw withdrawal threshold at 5 mg/kg, ip measured at 10 to 120 mins post injection; type: functional, organism-based; method in brief: as §1
Cannabinoid receptor 1 [12] = target: T2, Cannabinoid receptor 1; assay: Displacement of [3H]CP-55,940 from CB1 receptor in rat brain membranes in absence of FAAH inhibitor PMSF by radioligand binding assay; type: cell membranes, Membrane

CCCCC/C=C\[C@H](C)/C=C\C/C=C\C/C=C\CCCC(=O)N[C@H](C)CO
Ki (Cannabinoid receptor 2): 653 nM
Activity (Mus musculus [1]): Active
half-life [2]: 30 min
EC50 (Cannabinoid receptor 1 [3]): 0.6 nM
Emax [4]: 76%
Activity (Mus musculus [5]): inactive
Ki (Cannabinoid receptor 1 [6]): 8.9 nM
Activity (Mus musculus [7]): Active
Activity (Mus musculus [8]): Non-Toxic
Activity (Mus musculus [9]): Active
Activity (Mus musculus [10]): Non-Toxic
Activity (Mus musculus [11]): inactive
Ki (Cannabinoid receptor 1 [12]): 7.8 nM
